The source of these data is ChEMBL document CHEMBL1131169, “Efficacious, orally bioavailable thrombin inhibitors based on 3-aminopyridinone or 3-aminopyrazinone acetamide peptidomimetic templates” (J Med Chem, 1998).

One may read the pKi as the Ki on a negative log10 scale, so that one unit is a factor of ten. Low readings indicate a high Ki, high ones a low Ki. The term half-life denotes the time in which the quantity being followed falls by half. Higher therefore signals slow loss. By AUC is commonly meant concentration integrated over time. Low readings indicate low exposure, high ones high exposure. As usually defined, the Cmax is the maximum level reached in the sampled fluid or tissue. The term Tmax denotes the time from dosing to the highest level.

Series [1] in a line: in vitro anticoagulant potency (2x APTT) against Human plasma. The format is functional.
A further series deals with Serine protease 1 (Homo sapiens, UniProt P07477). Briefly: Inhibitory activity against trypsin was determined.
The target of the next series is Prothrombin (Homo sapiens, UniProt P00734). Briefly: Inhibitory activity against thrombin (IIa) was determined.
In series [2] the test system is Rattus norvegicus. Put plainly: In vivo antithrombotic activity was measured after intravenous infusion (at 10 ug/kg/min) in rat FeCl3 arterial thrombosis model; 3/6. The format is functional.
The nature of series [3]: Final plasma concentration after intravenous infusion. The settings on record: read-out: Final plasma concentration. The format is ADME, cell-free.
The nature of series [4]: Half-life in dogs at 1 mg/kg dose upon oral administration. The format is ADME, organism-based, Canis lupus familiaris. The settings on record: dog, in vivo. The arrangement: dose 1 mg/kg, route oral. Summed up:
(§1)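 Dogs dosed orally at 1 mg/kg, n = 2 per compound. Plasma drug levels were followed over time to give Cmax (μM), tmax (min), elimination t1/2 (min) and AUC (μM·h).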

Series [5] in a line: Area under curve(AUC) value of the compound in dogs at 1 mg/kg dose upon oral administration. The format is ADME, organism-based, Canis lupus familiaris. The arrangement: dose 1 mg/kg, route oral. To be noted: dog, in vivo. The procedure, abridged:
as §1

Series [6] can be described thus: Maximum plasma concentration in dogs at 1 mg/kg dose upon oral administration. The format is ADME, organism-based, Canis lupus familiaris. The arrangement: dose 1 mg/kg, route oral. To be noted: dog. Summed up: as §1
Series [7] in a line: time required for maximum concentration in dogs at 1 mg/kg dose upon oral administration. The arrangement: dose 1 mg/kg, route oral. To be noted: dog, in vivo. The format is ADME, organism-based, Canis lupus familiaris. Summed up:
as §1

In series [8] the test system is Rattus norvegicus. Put plainly: In vivo antithrombotic activity was measured after intravenous infusion (at 10 ug/kg/min) in rat FeCl3 arterial thrombosis model; 0/6. The format is functional.
Series [9] is described as follows: in vitro anticoagulant potency (2x APTT) against rat plasma. The format is functional.
In series [10] the test system is Rattus norvegicus. Put plainly: In vivo antithrombotic activity was measured after intravenous infusion (at 10 ug/kg/min) in rat FeCl3 arterial thrombosis model; 0/9. The format is functional.
Series [11] is described as follows: Final plasma concentration after intravenous infusion at 5 ug/kg/min dose. The format is ADME, cell-free. The settings on record: 0.005 mg/kg, read-out: Final plasma concentration.
Series [12] is described as follows: Area under curve(AUC) value of the compound. The format is ADME.
Series [13] relates to Rattus norvegicus. Briefly: In vivo antithrombotic activity was measured after intravenous infusion (at 5 ug/kg/min) in rat FeCl3 arterial thrombosis model;1/6. The format is functional.
Series [14] can be described thus: Area under curve(AUC) value of the compound in dogs at 0.5 mg/kg dose upon oral administration. The format is ADME, organism-based. The arrangement: dose 0.5 mg/kg, route oral. To be noted: dog, in vivo. Summed up: (§2)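 Oral dosing at 0.5 mg/kg in dogs (n = 4) with plasma levels followed over time. Reported as Cmax (μM), tmax (min), terminal t1/2 (min) and AUC (μM·h), each given as mean ± spread. The same dogs later received an iv crossover dose at 0.5 mg/kg to estimate oral bioavailability.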

The nature of series [15]: Maximum plasma concentration in dogs at 0.5 mg/kg dose upon oral administration. The format is ADME, organism-based, Canis lupus familiaris. The arrangement: dose 0.5 mg/kg, route oral. To be noted: dog. Summed up: as §2
A short description of series [16]: Half-life in dogs at 0.5 mg/kg dose upon oral administration. To be noted: dog, in vivo. The arrangement: dose 0.5 mg/kg, route oral. The format is ADME, organism-based, Canis lupus familiaris. The procedure, abridged:
as §2

Series [17] has as its system Rattus norvegicus. Put plainly: In vivo antithrombotic activity was measured after intravenous infusion (at 5 ug/kg/min) in rat FeCl3 arterial thrombosis model; 4/6. The format is functional.
Series [18] in a line: time required for maximum concentration in dogs at 0.5 mg/kg dose upon oral administration. The arrangement: dose 0.5 mg/kg, route oral. The settings on record: dog, in vivo. The format is ADME, organism-based, Canis lupus familiaris. Summed up:
as §2

pKi: −log10 of the molar value.

Sequence of Serine protease 1 (P07477 whole entry): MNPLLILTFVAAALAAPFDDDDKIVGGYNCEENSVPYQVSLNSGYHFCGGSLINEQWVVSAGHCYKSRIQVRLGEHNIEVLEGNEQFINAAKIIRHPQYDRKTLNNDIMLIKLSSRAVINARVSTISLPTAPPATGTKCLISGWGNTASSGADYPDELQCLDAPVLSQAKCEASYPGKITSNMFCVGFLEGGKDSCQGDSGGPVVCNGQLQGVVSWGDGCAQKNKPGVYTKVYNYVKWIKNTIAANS

For `Cc1cc(N)nc(C)c1CNC(=O)Cn1c(C)cnc(NCCc2ccccc2)c1=O`, in series [1], the “2x APTT” value came to 420 nM. For the same compound, the pKi was 6.00 on Serine protease 1 and 9.46 on Prothrombin. This compound displayed an Occlusions with Rattus norvegicus [2] of 3. The concentration in [3] was determined as 224 nM.
Take `Cc1nc(N)ccc1CNC(=O)Cn1c(C)cnc(N[C@@H](C)Cc2ccccc2)c1=O`: the negative-log Ki (pKi) is 5.32 at Serine protease 1 and 7.66 at Prothrombin.
Take `Cc1cnc(NCCc2ccccc2)c(=O)n1CC(=O)NCc1ccc(N)nc1`: the “2x APTT” value in [1] turned out to be 2100 nM. Also, the values for the pKi at Serine protease 1 and on Prothrombin were 5.92 and 8.08, respectively.
Consider `Cc1nc(N)ccc1CNC(=O)Cn1c(C)c(Cl)nc(NCCc2ccccc2)c1=O`, for which the “2x APTT” value in series [1] worked out at 5470 nM. Moreover, the pKi at Serine protease 1 was 5.68; on Prothrombin, 8.15.
Take `Cc1nc(N)ccc1CNC(=O)Cn1c(C)cnc(NC(C)(C)Cc2ccccc2)c1=O`: the negative logarithm of the Ki (pKi) on Serine protease 1 was 5.59; on Prothrombin, 7.62.
In turn, `Cc1nc(N)ccc1CNC(=O)Cn1c(C)cnc(N[C@H](C)Cc2ccccc2)c1=O` had a half-life in series [4] of 2.13 h. Besides, the “2x APTT” value in [1] is 350 nM. The compound further returned an AUC in series [5] of 1.85 µM·h. In series [6], this compound displayed a Cmax of 600 nM. Also, the figures for the negative logarithm of the Ki (pKi) at Serine protease 1 and at Prothrombin were 5.82 and 9.28, respectively. Besides, the Tmax in series [7] was 0.417 h. In addition, in [3], the concentration turned out to be 554 nM. In the series with Rattus norvegicus [8], this compound showed an Occlusions of 0.
For `Cc1nc(N)ccc1CNC(=O)Cn1c(C)ccc(NS(=O)(=O)Cc2ccccc2)c1=O` [L-374087], the half-life in series [4] stood at 2.57 h. Besides, the “2x APTT” value came to 210 nM in [1] and 250 nM in series [9]. The compound also returned a peak concentration (Cmax) in series [6] of 990 nM. Further, the Occlusions with Rattus norvegicus [10] is listed as 0; in the series on Rattus norvegicus [13] it was 1. The concentration in [11] was determined as 221 nM; in [3], 586 nM. The compound further showed an exposure (AUC) in [12] of 4.42 µM·h. Moreover, the pKi on Serine protease 1 is 5.49; at Prothrombin it was 9.30. In addition, the Tmax in [7] is 1.25 h.
Take `Cc1nc(N)ccc1CNC(=O)Cn1c(C)cnc(NCCc2ccccc2)c1=O` [L-375378]: the figures for the “2x APTT” value in series [1] and in series [9] were 410 nM and 380 nM, respectively. The compound also gave an AUC in series [14] of 11.2 µM·h. In series [15], the concentration peaked (Cmax) at 1960 nM. The half-life in series [16] worked out at 3.85 h. The concentration in [11] worked out at 238 nM; in [3] it was 445 nM. The Occlusions in the series on Rattus norvegicus [17] worked out at 4; in the series with Rattus norvegicus [8] it was 0. Further, the time to peak (Tmax) in [18] is 0.875 h. In addition, the pKi is 5.74 on Serine protease 1 and 9.10 on Prothrombin.
